# Screening results (PubChem BioAssay)
# In the library only some 2.2% were active in any assay of this set; here they are far more common.
# SUMO Mot1 rescue: inhibitors of SUMOylation pathway: yeast Mot1-301 growth rescue | growth rescue, % at 18.8 µM | 320,000 tested, 1% active | S. cerevisiae Mot1-301 growth rescue, ATP luminescence, 38.5C; percent above DMSO median, 100 means doubled;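 active = every valid replicate shows activation above 250% relative to neutral control wells; inactive = the rest, any valid replicate at or below 250%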;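 also: OY570 slx delta 5 strain wells were the positive control but not used for scaling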
# Ecoli rRNA inh: inhibits bacterial ribosomal RNA function over humanized ribosomes | E. coli WT GFP vs humanized-ribosome RFP mutants, fluorescence, 24 h; hits give low values; DMSO median 0, no signal -100 | GFP signal change (wild-type ribosome), % (concentration not given with the values) | AID 720706 | 350,000 tested, 1.6% active;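 active = significant combined selectivity score with lowered wild-type GFP, culture density cut under 30%, mutant RFP and density less affected; inactive = any of these conditions unmet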
# Yeast superoxide: caloric restriction mimetics inhibiting age-related superoxide in yeast. S. cerevisiae aged cells, superoxide DHE fluorescence; hits give low values. superoxide response (% of plate mean), % at 10 µM. 330,000 tested, 0.18% active;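 active = superoxide response under a set limit, about three screen SD below normal, cut at about 65% in these data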;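 also: yeast aged for seven days with compound at 30 °C before DHE staining; 100% = average MFI of all compound-treated wells on the plate with controls excluded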
# Cneo AK release: Cryptococcus neoformans lysis via adenylate kinase release | C. neoformans lysis, adenylate kinase release luminescence, 4 h; normalised: neutral wells 0, clomiphene wells 100 | lysis activity, % at 15 µM | 360,000 tested, 0.2% active | AID 651654;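 active = mean lysis activity across replicates of at least 80%, whatever share of replicates individually reach that level; inactive = mean lysis activity below 80%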
#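 Test system: log-phase Cryptococcus neoformans yeast cells; Quantity: yeast cell density of 5 × 10^6 cells/mL; Buffer or medium: YPD; Doses: single compound concentration per well; Timing: 4 h at 37 °C static, read 1 h later; Measured by: AK luminescence; Read-out basis: lysis from increased AK signal; Control set: Clomiphene as positive control.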
# PglD inh: blocks C. jejuni PglD acetyltransferase activity. purified PglD enzyme, DTNB colorimetric CoA detection. inhibition, % at 12.5 µM. 360,000 tested, 0.098% active; in the data active = inhibition above about 16%, passing the limit was not always enough
# Starred values were filed as active, the others as inactive; · = not tested or not shown; + = active, no number; ! = not active in a repeat.
SMILES,SUMO Mot1 rescue,Ecoli rRNA inh,Yeast superoxide,Cneo AK release,PglD inh
COc1ccc(C(=O)NNS(=O)(=O)c2ccc(OC)cc2)cc1,11,1,105,-1,-4
COc1cc(C(O)c2nc3ccccc3n2C(C)C)cc(OC)c1OC (stereo not given),-6,9,107,-1,-2
CCOC(=O)c1sc(=S)n(C)c1NC(=O)c1ccc(OC)cc1,-11,-21*,111,3,3
FC(F)(F)c1ccccc1Cc1c(-c2ccccc2)nc2ccc(Br)cn12,·,-27*,·,-1,-2
Fc1ccccc1N1CCN(c2nnnn2-c2ccccc2)CC1,7,-4,116,-3,5
CNC[C@@H]1Oc2cc(-c3cncnc3)ccc2S(=O)(=O)N([C@@H](C)CO)C[C@H]1C,·,6,·,14,3
C[C@H]1CN([C@@H](C)CO)C(=O)Cc2cc(NC(=O)c3ccncc3)ccc2O[C@@H]1CN(C)Cc1ccc(Cl)c(Cl)c1,·,-25,·,6,0
C[C@@H]1CN([C@H](C)CO)C(=O)c2cc(NC(=O)Nc3ccc4c(c3)OCO4)ccc2O[C@H]1CN(C)S(=O)(=O)c1ccccc1,·,-7,·,48,1
C/C=C/c1ccc([C@@H]2[C@@H](CNC(=O)c3ccccc3)N(C(C)=O)[C@H]2CO)cc1,·,-4,·,81*,6
O=Nc1c(O)c2ccccc2c2ccccc12,664*,-41,95,-6,-1
CN1CCC=C(C(=O)N2c3ccccc3Sc3ccc(Cl)cc32)C1,-23,-22*,95,·,·
COc1cc(/C=C(\C#N)C(=O)NCCc2ccccc2)cc(OC)c1O,-1,-31*,95,·,·
O=C(N/N=C/c1cccnc1)c1ccccc1NS(=O)(=O)c1cccs1,65,-30*,97,2,·
COC(=O)C1=C(C)NC(C)=C(C(=O)OC)C1c1ccc(-c2cccc([N+](=O)[O-])c2)o1,-1,1,86,1,-6
COc1ccc(S(=O)(=O)Nc2ccc3c(c2)CC(=O)N([C@H](C)CO)C[C@H](C)[C@@H](CN(C)C(=O)Nc2ccccc2)O3)cc1,·,2,·,2,-1
Fc1ccccc1CNC(=S)NCc1ccc(Cl)cc1,15,-29,102,194*,0
O=C(CC1CC1)N1CC(=O)N2[C@H](CO)[C@@H](c3ccc(/C=C/c4ccccc4)cc3)[C@H]2C1,·,0,·,·,·
CN(C)N1C(=O)CC(N2CCCCC2)C1=O (stereo not given),-22,-31*,96,-2,6
CCOC(=O)C1C(=O)C=C(c2cccs2)CC1c1ccccc1 (stereo not given),8,-28*,110,·,·
Cc1noc(C)c1S(=O)(=O)N(C)C[C@@H]1OCCCC[C@@H](C)Oc2ccc(NC(=O)NC(C)C)cc2C(=O)N([C@@H](C)CO)C[C@H]1C,·,2,·,-4,-1
C[C@@H]1CCCCO[C@@H](CN(C)C(=O)Cc2ccccc2)[C@@H](C)CN([C@H](C)CO)C(=O)c2cc(NC(=O)CCCN(C)C)ccc2O1,·,3,·,-3,0
CNC(=O)C[C@H]1CC[C@H]2[C@@H](COc3ccc(NC(=O)CN(C)C)cc3C(=O)N2C)O1,·,2,·,·,·
COc1ccc(C(=O)Nc2c(O)ccc3ccccc23)cc1,-10,3,91,4,0
O=c1c2ccccc2nc(COc2ccccc2)n1/N=C/c1c[nH]c2ccccc12,50,5,102,-2,-2
CCCCOc1ccc(N=Nc2ccc(N)nc2N)cn1,46,-25*,156,-1,1
SMILES,SUMO Mot1 rescue,Ecoli rRNA inh,Yeast superoxide,Cneo AK release,PglD inh
CN(C)c1cccc(C(=O)NNC(=S)NC2CC3CCC2C3)c1 (stereo not given),1,-24*,80,4,-1
O=C(Cc1ccc(Cl)cc1)NNC1CC(=O)N(c2ccc3ccccc3c2)C1=O (stereo not given),289*,6,105,-3,5
O=C(CCc1c[nH]c2ccccc12)Nc1ccc(Nc2cccnc2)cc1,·,-30*,·,·,·
COc1cc(C)ccc1NC(=O)Cc1csc(NC(=O)Nc2ccccc2OC)n1,178,-24,101,1,8
COCC(=O)Nc1ccc2c(c1)C(=O)N(C)C[C@@H](OC)[C@H](C)CN(Cc1ccccc1)[C@@H](C)CO2,·,-5,·,112*,4
Cc1ccc(C(=O)NCCC2=CCCCC2)cc1S(=O)(=O)N1CCCCC1,-11,-17,129,0,1
Cc1cc(C)c(COCc2cc(/C=N/O)c(C)cc2C)cc1/C=N/O,-1,-36*,103,0,3
N#C/C(=C/c1cc[nH]c1)C(N)=S,295*,9,104,·,·
Oc1ccc(N=Nc2ccc3c(c2)OCCO3)c(O)c1,4,-38*,89,0,6
CC(=O)CSc1nc(N)c(C#N)c(-c2cccs2)c1C#N,69,·,99,-2,-3
O=c1nc(-c2ccccc2)c(-c2ccccc2)n[nH]1,-6,7,106,1,-1
COC(=O)c1c(NC(=O)COC(=O)c2ccccn2)sc(C)c1C,-3,1,89,-1,-1
CCCCC[C@@H](/C=C/C1C(=O)C=C[C@H]1C/C=C\CCCC(=O)OC)OC(C)=O (stereo not given in full),·,-23*,·,-3,2
C/C=C/c1ccc([C@@H]2[C@@H](CNC(=O)C3CCC3)N(C(=O)NCCC)[C@H]2CO)cc1,·,-6,·,103*,1
O=C(C[C@H]1CC[C@H]2[C@@H](COC[C@H](O)CN2C(=O)Nc2ccccc2)O1)NCCCN1CCOCC1,·,3,·,2,1
S=C(NCCCn1ccnc1)Nc1ccc(Cl)cc1Cl,-12,-23*,96,·,·
CCc1nn(-c2ccccc2)c(N)c1C#N,290*,-9,95,·,·
CN1CCN(C(=O)C[C@@H]2CC[C@@H]3[C@H](COC[C@@H](O)CN3C(=O)Nc3ccc(Cl)cc3)O2)CC1,·,-22,·,-2,0
C[C@H]1CN([C@@H](C)CO)S(=O)(=O)c2ccc(-c3cccnc3)cc2O[C@@H]1CN(C)CC1CC1,·,·,·,-4,1
CCc1ccc2oc(C(=O)NCCc3ccc(S(N)(=O)=O)cc3)cc(=O)c2c1,-8,-34*,107,-1,18
O=C(C[C@H]1CC[C@@H]2[C@H](COC[C@H](O)CN2Cc2ccccc2F)O1)NCc1ccccc1F,·,-2,·,2,-5
Cc1cc(=O)c2ccccc2n1CC(=O)NCc1ccccc1,-6,·,92,-4,-6
N#Cc1c2n(c3c(=O)n(Cc4ccccc4)cnc13)CCCC2,-3,-25*,91,-1,2
O=C(/C=C/c1ccccc1O)c1ccccc1,·,-19*,·,2,-3
COc1ccc(C2CC(c3ccccc3)=NN2C(=S)Nc2ccccc2)cc1 (stereo not given),·,14,98,-5,-4
